Tests used:
Type in all cases: functional
Brontispa longissima [1] = assay: Antifeedant activity against third-instar larvae of Brontispa longissima after 24 hr by conventional leaf disk method
Outline: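 Value is an AFC50: the concentration giving 50% antifeedant activity against third-instar larvae after 24 h exposure.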

Brontispa longissima [2] = assay: Antifeedant activity against third-instar larvae of Brontispa longissima at 1 mg/mL after 24 hr by conventional leaf disk method
Outline: (§1)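 Third-instar larvae exposed to test material at 1 mg/mL. Antifeedant rate is given as percent, mean ± SD, and is read after 24 h […] and 48 h […].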

Brontispa longissima [3] = assay: Insecticidal activity against third-instar larvae of Brontispa longissima assessed as mortality at 1 mg/mL after 9 days
Brontispa longissima [4] = assay: Antifeedant activity against third-instar larvae of Brontispa longissima at 1 mg/mL after 48 hr by conventional leaf disk method; outline: as §1

**Q.** Which results are given for COC(=O)C[C@H]1C(C)(C)[C@H](OC(C)=O)[C@]2(O)CC3=C4CC(=O)O[C@@H](c5ccoc5)[C@]4(C)CC[C@@H]3[C@@]1(C)C2=O [2-HYDROXYFISSINOLIDE]?
**A.** AFC50 (Brontispa longissima [1]): 94 µg/mL; Activity (Brontispa longissima [2]): 93.7%; Activity (Brontispa longissima [3]): 34.4%; Activity (Brontispa longissima [4]): 91.5%

**Q.** Which results are given for COC(=O)[C@H](O)[C@H]1C(C)(C)C(=O)[C@@H]2CC3=C4CC(=O)O[C@@H](c5ccoc5)[C@]4(C)CC[C@@H]3[C@@]1(C)C2=O [6-HYDROXYMEXICANOLIDE]?
**A.** Activity (Brontispa longissima [2]): 76.6%; Activity (Brontispa longissima [3]): 20.7%; Activity (Brontispa longissima [4]): 69.3%

**Q.** With COC(=O)[C@H](O)[C@H]1C(C)(C)[C@H](OC(=O)C(C)C)[C@]2(O)CC3=C4CC(=O)O[C@@H](c5ccoc5)[C@]4(C)CC[C@@H]3[C@@]1(C)C2=O [MOLUCCENSIN R] as the molecule, how does the Activity (Brontispa longissima [2]) read?
**A.** 69.6%

**Q.** And the Activity (Brontispa longissima [3])?
**A.** 17%

**Q.** And the Activity (Brontispa longissima [4])?
**A.** 62.1%

**Q.** For CCC(C)C(=O)O[C@H]1C(C)(C)[C@H]([C@@H](O)C(=O)OC)[C@]2(C)C(=O)[C@@]1(O)CC1=C3CC(=O)O[C@@H](c4ccoc4)[C@]3(C)CC[C@@H]12 (stereo partly drawn) [MOLUCCENSIN S], which Activity (Brontispa longissima [2]) is on record?
**A.** 42.3%

**Q.** And the Activity (Brontispa longissima [3])?
**A.** 48.2%

**Q.** And the Activity (Brontispa longissima [4])?
**A.** 44.1%
